Screening results (PubChem)
TAAR1 ag = agonists of human TAAR1. CHO RD-HGA16 TAAR1, Fluo-8 calcium fluorescence; vehicle wells 0%, saturating PEA agonist 100%. activation, % at 3 µM. 0.99% of 360,000 active;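 active means activation above the mean activation of all test compounds in the run plus 3 SD, cut at about 38% in these data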
Target sequence (Q96RJ0 whole entry, looked up): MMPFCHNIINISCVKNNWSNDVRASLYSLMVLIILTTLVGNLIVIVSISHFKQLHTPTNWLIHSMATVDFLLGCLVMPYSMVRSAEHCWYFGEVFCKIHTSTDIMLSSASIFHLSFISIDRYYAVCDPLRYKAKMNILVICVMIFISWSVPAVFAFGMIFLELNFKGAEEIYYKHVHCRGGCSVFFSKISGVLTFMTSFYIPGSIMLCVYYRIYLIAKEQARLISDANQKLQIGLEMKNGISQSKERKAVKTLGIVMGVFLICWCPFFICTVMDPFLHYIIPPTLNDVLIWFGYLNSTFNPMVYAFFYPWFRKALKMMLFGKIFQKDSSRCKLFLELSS
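Assay system – CHO-derived RD-HGA16 cells with stable Gα16 and human TAAR1 · Compound dosing – one-point dosing at 3 µM (nominal) · Incubation – 17-24 h seeding, 75 min 37 °C dye, 30 min RT · Measured by – kinetic Fluo-8 calcium fluorescence · Control set – DMSO vehicle as 0%, PEA at EC100 as 100% · Repeats – single well for each compound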
TAAR1 antagonist = antagonists of human TAAR1; Q96RJ0; CHO RD-HGA16 TAAR1, Fluo-8 calcium fluorescence, antagonist; inhibition, % at 3 µM; 1.5% of 360,000 active; AID 624466;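 active means inhibition above a per-plate cutoff, the mean inhibition of test compounds on that plate plus 3 SD, cut at about 49% in these data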
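Test system: CHO RD-HGA16 cells bearing hTAAR1 | Reagent: β-PEA, EC80 | Compound dosing: 3 µM, single point | Schedule: Dye loading 75 min at 37 °C, then 30 min room temperature | Signal: Calcium fluorescence with Fluo-8 | Evaluation: Percent inhibition of PEA-evoked calcium signal, max/basal emission ratio | Control set: DMSO-only wells and EC80 β-PEA-stimulated wells | Repeats: Singlicate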
M4 antag = blocks acetylcholine activation of human M4 receptor; 0.73% of 360,000 active; CHO-hM4 cells, ACh EC80, Fluo-8 calcium fluorescence; inhibition, % at 3 µM; P08173;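 active means inhibition above its plate's cutoff, the mean inhibition of sample wells plus 3 SD, cut at about 27% in these data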
M4 ag = CHRM4 agonism in calcium assay | P08173 | CHO-K1 hM4/Gqi5, Fluo-8 calcium fluorescence; vehicle 0%, full acetylcholine response 100% | activation, % at 3 µM | 0.14% of 360,000 active | AID 624127;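 active means activation above the run mean over all test wells plus 3 SD, cut at about 32% in these data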;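 further: peak over basal fluorescence ratio per well then scaled between controls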
M4 PAM = CHRM4 positive allosteric modulation; CHO-K1 hM4/Gqi5, Fluo-8 calcium fluorescence, ACh EC20; 0% = ACh EC20, 100% = maximal ACh; 0.4% of 360,000 active; AID 624126; P08173; activation, % at 3 µM;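 active means activation above its plate's cutoff, the mean activation of sample wells plus 3 SD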
A number is an active result. The list is not random: actives were taken first. Their share in the collection is about 3%.

For COC(=O)[C@]12C[C@H](CC(=O)NCCCN3CCCC3=O)C(=O)N(CCC3=CCCCC3)C1=C[C@H](C(C)(C)C)O[C@@H]2C the results were TAAR1 ag inactive and TAAR1 antagonist inactive.
For Cc1sc2ncnc(NCC(c3ccco3)N3CCCC3)c2c1C (configuration not stated) the results were TAAR1 ag inactive, TAAR1 antagonist inactive, M4 antag 40, M4 ag inactive and M4 PAM inactive.
Screening COc1ccc2[nH]c(=O)c(CN(CC3CCCO3)S(=O)(=O)c3ccccc3)cc2c1 (configuration not stated) returned TAAR1 ag inactive, TAAR1 antagonist inactive, M4 antag inactive, M4 ag inactive and M4 PAM inactive.
`CN(C)Cc1cn(CC[C@@H]2CC[C@@H](NC(=O)Nc3ccccc3F)[C@@H](CO)O2)nn1` gave TAAR1 ag inactive, TAAR1 antagonist inactive, M4 antag inactive, M4 ag inactive and M4 PAM inactive.
For Clc1ccc(CSc2nnc(-c3ccncc3)o2)c(Cl)c1 the results were TAAR1 ag inactive, TAAR1 antagonist inactive, M4 antag inactive, M4 ag inactive and M4 PAM 32.
Screening CC(C)(C)S(=O)N1C[C@H]2CC(=O)C(CCO)=C2[C@@H]1CCO (some centres not stated) returned TAAR1 ag inactive and TAAR1 antagonist inactive.
`CN(C)CC/C=C1\c2ccccc2COc2ccccc21` gave TAAR1 ag inactive, TAAR1 antagonist inactive, M4 antag 66.7, M4 ag inactive and M4 PAM inactive.
CCCNC(=O)C1(C)CCN(Cc2ccc(OCc3ccccc3)cc2)C1 (configuration not stated) was read as TAAR1 ag inactive, TAAR1 antagonist inactive, M4 antag inactive, M4 ag inactive and M4 PAM inactive.
For Cc1ccccc1N(Cc1nnc2n1CCCCC2)C(=O)Nc1ccccc1 the results were TAAR1 ag inactive, TAAR1 antagonist inactive, M4 antag inactive, M4 ag inactive and M4 PAM 27.
Screening CC(=O)N1CCOc2ccc(S(=O)(=O)NCCc3cccc(C)c3)cc21 returned TAAR1 ag 46.7, TAAR1 antagonist inactive, M4 antag inactive, M4 ag inactive and M4 PAM inactive.
For Cc1cccc(N2CCN(C(=O)C3CC(=O)N(c4ccc5c(c4)OCCO5)C3)CC2C)c1 (configuration not stated) the results were TAAR1 ag inactive, TAAR1 antagonist 55.1, M4 antag inactive, M4 ag inactive and M4 PAM inactive.
Screening CCCCCCCCCc1conc1C(=O)/C=C/c1ccco1 returned TAAR1 ag inactive, TAAR1 antagonist inactive, M4 antag inactive, M4 ag inactive and M4 PAM inactive.
`O=C(CNC(=O)c1ccco1)NCC(=O)OCc1cccc(Cl)c1` gave TAAR1 ag inactive, TAAR1 antagonist inactive, M4 antag inactive, M4 ag inactive and M4 PAM 43.6.
For CC1(C)O[C@@H]2[C@H](O1)[C@@H](COS(=O)(=O)O)O[C@H]2n1cc(Br)c(=O)[nH]c1=O the results were TAAR1 ag inactive, TAAR1 antagonist inactive, M4 antag inactive, M4 ag inactive and M4 PAM 25.1.
COc1cc(/C=C2/SC(=S)NC2=O)ccc1OS(=O)(=O)c1ccc(C)cc1 was read as M4 antag inactive, M4 ag inactive and M4 PAM inactive.
For COc1cccc(C(=O)N2CCC[C@H]2C(=O)N2CCC[C@H]2C(=O)N[C@@H](C)c2ccccc2)c1 the results were TAAR1 ag inactive, TAAR1 antagonist inactive, M4 antag inactive, M4 ag inactive and M4 PAM inactive.
Cc1ccc(NC(=O)Cc2nn(C)c(=O)c3ccccc23)cc1F was read as TAAR1 ag inactive, TAAR1 antagonist inactive, M4 antag 33, M4 ag inactive and M4 PAM inactive.
`O=C(Nc1nccs1)c1cn(-c2ccccc2)nc1-c1ccncc1` gave TAAR1 ag 37.9, TAAR1 antagonist inactive, M4 antag inactive, M4 ag inactive and M4 PAM inactive.
Screening CC(C)C(NS(=O)(=O)c1c(Cl)cccc1Cl)C(=O)OCC(=O)c1c[nH]c2ccccc12 (configuration not stated) returned TAAR1 ag inactive, TAAR1 antagonist inactive, M4 antag inactive, M4 ag inactive and M4 PAM inactive.
`CN(C)CC/C=C1/c2ccccc2Sc2ccc(Cl)cc21` gave TAAR1 ag inactive, TAAR1 antagonist inactive, M4 antag 98.8, M4 ag inactive and M4 PAM inactive.
For O=C(CN1CCN(c2ccccn2)CC1)Nc1ccccc1 the results were TAAR1 ag inactive, TAAR1 antagonist inactive, M4 antag inactive, M4 ag inactive and M4 PAM inactive.
O=C(c1ccc(NC(=S)NCc2ccc(Cl)cc2)cc1)N1CCCCC1 was read as TAAR1 ag 44, TAAR1 antagonist inactive, M4 antag inactive, M4 ag inactive and M4 PAM inactive.
Screening COC(=O)Cc1nnn2c1[C@H](C)[C@H](c1cccc(OC)c1OC)OCC2 returned TAAR1 ag inactive and TAAR1 antagonist inactive.
Screening CN1CCN(S(=O)(=O)c2ccc(NC(=O)c3cccc(S(=O)(=O)N4CCCC4)c3)cc2)CC1 returned TAAR1 ag inactive, TAAR1 antagonist inactive, M4 antag 37, M4 ag inactive and M4 PAM inactive.
Screening NC(=O)c1nsc(C(=O)N(c2ccccc2)C(C(=O)NC2CCCC2)c2ccc3ncccc3c2)c1N (configuration not stated) returned TAAR1 ag inactive, TAAR1 antagonist 51.3, M4 antag inactive, M4 ag inactive and M4 PAM inactive.
Screening O=c1c2ccccc2nc2n1CCS2 returned TAAR1 ag inactive, TAAR1 antagonist inactive, M4 antag inactive, M4 ag inactive and M4 PAM inactive.
`O=C(/C=C/c1cn(-c2ccccc2)nc1-c1ccccc1)Nc1ccc(C(=O)O)cc1` gave TAAR1 ag inactive, TAAR1 antagonist inactive, M4 antag 71.5, M4 ag inactive and M4 PAM inactive.
Screening COC(C#CCCN(C)C)(c1ccccc1)c1ccccc1 returned TAAR1 ag inactive, TAAR1 antagonist inactive, M4 antag 35, M4 ag inactive and M4 PAM inactive.
For O=[N+]([O-])c1c(Nc2ccc(O)cc2)cc(Cl)c2nonc12 the results were TAAR1 ag inactive, TAAR1 antagonist 62.7, M4 antag 78.2, M4 ag inactive and M4 PAM inactive.
CCOC(=O)c1cc2c(nc1N)CC(C)(C)OC2 was read as TAAR1 ag inactive, TAAR1 antagonist inactive, M4 antag inactive, M4 ag inactive and M4 PAM inactive.
